# Measured values pooled from the literature.
# Protocols differ between the studies behind these lines.
# Target: NAD-dependent protein deacetylase sirtuin-1 (SIRT1, Homo sapiens, UniProt Q96EB6)
# Effect on: enzyme activity
# Mode: inhibitor
# Residues used in one study (Q96EB6 193-741): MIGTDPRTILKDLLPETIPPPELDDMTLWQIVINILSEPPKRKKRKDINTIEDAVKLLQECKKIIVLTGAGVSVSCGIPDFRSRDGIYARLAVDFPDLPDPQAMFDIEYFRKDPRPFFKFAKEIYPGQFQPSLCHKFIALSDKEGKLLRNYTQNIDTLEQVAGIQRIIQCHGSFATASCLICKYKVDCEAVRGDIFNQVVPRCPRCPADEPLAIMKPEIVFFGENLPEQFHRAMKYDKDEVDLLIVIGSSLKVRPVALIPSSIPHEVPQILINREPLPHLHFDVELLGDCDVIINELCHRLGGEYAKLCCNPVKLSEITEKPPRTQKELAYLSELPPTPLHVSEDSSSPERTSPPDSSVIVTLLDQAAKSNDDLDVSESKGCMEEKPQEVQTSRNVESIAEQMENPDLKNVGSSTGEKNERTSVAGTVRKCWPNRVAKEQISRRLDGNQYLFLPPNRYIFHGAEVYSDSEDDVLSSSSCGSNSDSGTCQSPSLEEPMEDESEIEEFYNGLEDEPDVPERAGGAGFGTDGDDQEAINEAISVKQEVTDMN
SMILES,test,conditions,inhibition [%]
CCCCCC1CC(=O)c2ccc(F)cc2O1 (stereo not shown),fluorescence,200 µM,3.8
CC(=S)NCCCC[C@H](NC(=O)OCc1ccccc1)C(=O)N[C@@H](Cc1c[nH]c2ccccc12)C(=O)N[C@@H](CCC(=O)O)C(N)=O,,1 µM,83
O=C(NC1CCC1)[C@H](Cc1c[nH]c2ccccc12)NC(=O)[C@H](CCCCNC(=S)NCc1n[nH]c(=S)o1)NS(=O)(=O)c1cccc(F)c1,,30 µM,37
Ic1cccc2cnccc12,,10 µM,2
CCCCCC1C=Cc2cc(Cl)cc(Br)c2O1 (stereo not shown),fluorescence,200 µM,7.1
Cc1ccc(C(=O)Nc2ccc(S(=O)(=O)O)c3cc(S(=O)(=O)O)cc(S(=O)(=O)O)c23)cc1NC(=O)c1cccc(NC(=O)Nc2cccc(C(=O)Nc3cc(C(=O)Nc4ccc(S(=O)(=O)O)c5cc(S(=O)(=O)O)cc(S(=O)(=O)O)c45)ccc3C)c2)c1,,10 µM,74
NC(=O)CCNC(=S)NCCCC[C@H](NS(=O)(=O)c1cccc(F)c1)C(=O)N[C@@H](Cc1c[nH]c2ccccc12)C(=O)NC1CCC1,,10 µM,3
CCCCCCCCCCCCNC(=S)NCCCC[C@H](NC(=O)OCc1ccccc1)C(=O)N[C@@H](Cc1c[nH]c2ccccc12)C(=O)N[C@@H](CCCNC(=N)N)C(N)=O,,1 µM,52
CCCCC[C@@H]1CC(=O)c2cc(Cl)cc(Br)c2O1,fluorescence,200 µM,5.3
O=C(NC1CCC1)[C@H](Cc1c[nH]c2ccccc12)NC(=O)[C@H](CCCCNC(=S)NCCc1nnn[nH]1)NS(=O)(=O)c1cccc(F)c1,,10 µM,17
